ChEMBL document CHEMBL4334459, “Identification of α-Mangostin as a Potential Inhibitor of Microtubule Affinity Regulating Kinase 4” (J Nat Prod, 2019)
pIC50: −log10 of the molar value. Values belong to the compound of their own block, whether it stands above or below them. Calls of active or inactive are those of the source. The calls are words filed in the database; no cut-off is given here.

Experiments:
[1] = target: T1, MAP/microtubule affinity-regulating kinase 4 (Homo sapiens) (UniProt Q96L34); assay: Inhibition of recombinant human MARK4 at 10 uM incubated for 2 hrs by [gamma32P]ATP assay
T1 sequence (whole entry): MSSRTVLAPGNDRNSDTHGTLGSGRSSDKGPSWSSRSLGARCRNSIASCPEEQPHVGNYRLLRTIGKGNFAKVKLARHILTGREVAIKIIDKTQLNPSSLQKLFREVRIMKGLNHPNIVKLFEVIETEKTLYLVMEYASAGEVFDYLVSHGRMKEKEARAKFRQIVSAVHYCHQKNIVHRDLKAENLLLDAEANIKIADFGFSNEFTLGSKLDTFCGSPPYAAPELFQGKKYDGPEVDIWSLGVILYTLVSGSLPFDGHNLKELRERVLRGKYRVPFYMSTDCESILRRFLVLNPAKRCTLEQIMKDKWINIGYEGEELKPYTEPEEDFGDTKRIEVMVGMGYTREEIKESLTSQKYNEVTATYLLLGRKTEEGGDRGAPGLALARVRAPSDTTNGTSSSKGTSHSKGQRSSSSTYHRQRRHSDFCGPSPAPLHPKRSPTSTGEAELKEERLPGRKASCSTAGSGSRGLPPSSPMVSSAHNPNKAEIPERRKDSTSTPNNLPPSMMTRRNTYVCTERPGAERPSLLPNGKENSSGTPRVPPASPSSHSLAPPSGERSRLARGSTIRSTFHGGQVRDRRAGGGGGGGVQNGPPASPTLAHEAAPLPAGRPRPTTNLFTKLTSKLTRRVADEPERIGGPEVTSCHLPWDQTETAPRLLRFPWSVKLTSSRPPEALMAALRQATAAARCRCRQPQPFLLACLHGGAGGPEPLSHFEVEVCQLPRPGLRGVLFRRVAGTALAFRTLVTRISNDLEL
How it was run: (§1)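 Recombinant human MARK4 was incubated 2 h at 37 °C with 1 mM cold ATP plus [γ-32P]ATP (222 TBq mmol−1), with or without compound. Released 32Pi was separated from ATP by TLC, and spots were quantified as % ATP hydrolysis relative to a 100 nM enzyme positive control. Screening was at a single 10 μM; dose-response used 0.5−10 μM.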

[2] = test system: MCF7; assay: Induction of apoptosis in human MCF7 cells assessed as apoptotic cells at IC50 after 24 hrs by annexin V-FITC/propidium iodide staining based Flow cytometric analysis (reference value: 0.01%); format: functional
[3] = test system: HEK293; assay: Cytotoxicity against human HEK293 cells assessed as reduction in cell viability upto 50 uM after 48 hrs by MTT assay; format: cell-based; details: hek293, 48 h
How it was run: (§2)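 Cells plated at 9000−10 000 cells/well, grown 24 h, then exposed to 0−50 μM compound for 48 h at 37 °C in 5% CO2, followed by a standard MTT read-out. HEK-293, MCF-7 and HepG2 were kept in DMEM with 10% heat-inactivated FBS and 1% penicillin−streptomycin. Viability is expressed as % of control, mean ± SD, n = 3. Paclitaxel served as positive control.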

[4] = test system: HepG2; assay: Antiproliferative activity against human HepG2 cells assessed as reduction in cell viability after 48 hrs by MTT assay; format: functional, cell-based; details: HepG2, 48 h; how it was run: as §2
[5] = test system: MCF7; assay: Antiproliferative activity against human MCF7 cells assessed as reduction in cell viability after 48 hrs by MTT assay; format: functional, cell-based; details: MCF7, 48 h; how it was run: as §2
[6] = test system: HepG2; assay: Induction of cell cycle arrest in human HepG2 cells assessed as accumulation at G0/G1 phase at IC50 after 24 hrs by propidium iodide staining based Flow cytometric analysis (reference value: 60%); format: functional
[7] = test system: HepG2; assay: Induction of cell cycle arrest in human HepG2 cells assessed as accumulation at S phase at IC50 after 24 hrs by propidium iodide staining based Flow cytometric analysis (reference value: 15%); format: functional
[8] = target: T1, MAP/microtubule affinity-regulating kinase 4 (Homo sapiens); assay: Inhibition of MARK4 in human SH-SY5Y cells assessed as reduction in tau phosphorylation at IC50 after 24 hrs by flow cytometric analysis; format: cell-based
How it was run: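 SH-SY5Y cells were grown in 1:1 EMEM/F12 with 10% FBS and incubated with IC50 compound. After 24 h, about 1 × 10^6 cells were collected, fixed, and stained with anti-tau primary antibody for 2−3 h at 25 °C. Phospho-tau signal was read by flow cytometry against untreated cells.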

[9] = test system: HepG2; assay: Induction of cell cycle arrest in human HepG2 cells assessed as accumulation at S phase at IC50 after 24 hrs by propidium iodide staining based Flow cytometric analysis (reference value: 25%); format: functional
[10] = test system: HepG2; assay: Induction of apoptosis in human HepG2 cells assessed as viable cells at IC50 after 24 hrs by annexin V-FITC/propidium iodide staining based Flow cytometric analysis (reference value: 97.32%); format: functional
[11] = target: T1, MAP/microtubule affinity-regulating kinase 4 (Homo sapiens); assay: Binding affinity to recombinant human MARK 4 by fluorescence based Stem-Volme plot analysis
How it was run: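 Intrinsic fluorescence of recombinant MARK4 (10 μM) was titrated with increasing ligand, using excitation at 280 nm and emission recorded from 300−400 nm. Quenching was fitted to a modified Stern−Volmer equation, log(Fo−F)/F = log Ka + n log[L]. Ka came from the intercept and n from the slope. Three independent triplicate titrations were averaged.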

[12] = target: T2, MAP/microtubule affinity-regulating kinase 4 (Homo sapiens, UniProt Q96L34); assay: (§3) Inhibition of recombinant human MARK4 incubated for 2 hrs by [gamma32P]ATP assay; how it was run: as §1
T2 sequence (Q96L34 whole entry): T1 sequence (whole entry)

[13] = target: T1, MAP/microtubule affinity-regulating kinase 4 (Homo sapiens); assay: as §3; how it was run: as §1
[14] = test system: MCF7; assay: Inhibition of cell migration in human MCF7 cells at IC50 after 48 hrs by phase contrast inverted microscopic based wound healing assay; format: functional
[15] = target: T1, MAP/microtubule affinity-regulating kinase 4 (Homo sapiens); assay: Inhibition of MARK4 in human MCF7 cells assessed as reduction in ROS level at IC50 after 5 to 6 hrs by DCFDA staining using spectroflourimetric analysis; format: cell-based
[16] = target: T1, MAP/microtubule affinity-regulating kinase 4 (Homo sapiens); assay: Inhibition of MARK4 in human HepG2 cells assessed as reduction in ROS level at IC50 after 5 to 6 hrs by DCFDA staining using spectroflourimetric analysis; format: cell-based
[17] = test system: MCF7; assay: Induction of cell cycle arrest in human MCF7 cells assessed as accumulation at S phase at IC50 after 24 hrs by propidium iodide staining based Flow cytometric analysis (reference value: 20%); format: functional
[18] = test system: MCF7; assay: Induction of cell cycle arrest in human MCF7 cells assessed as accumulation at G2 phase at IC50 after 24 hrs by propidium iodide staining based Flow cytometric analysis (reference value: 15%); format: functional
[19] = test system: HepG2; assay: Induction of apoptosis in human HepG2 cells assessed as apoptotic cells at IC50 after 24 hrs by annexin V-FITC/propidium iodide staining based Flow cytometric analysis (reference value: 2.68%); format: functional
[20] = test system: MCF7; assay: Induction of cell cycle arrest in human MCF7 cells assessed as accumulation at G0/G1 phase at IC50 after 24 hrs by propidium iodide staining based Flow cytometric analysis (reference value: 65%); format: functional
[21] = test system: MCF7; assay: Induction of apoptosis in human MCF7 cells assessed as viable cells at IC50 after 24 hrs by annexin V-FITC/propidium iodide staining based Flow cytometric analysis (reference value: 99.99%); format: functional

inhibition [1]: Active
Compound: O=c1oc2c(O)c(O)cc3c(=O)oc4c(O)c(O)cc1c4c23

pIC50 [4]: 4.73
pIC50 [5]: 5.00
inhibition [8]: Active
Ka [11]: 5.2 ×10⁷ /M
pIC50 [12]: 5.75
inhibition [13]: Dose-dependent effect
inhibition [1]: Active
inhibition [15]: Active
inhibition [16]: Active
Compound: COc1c(O)cc2oc3cc(O)c(CC=C(C)C)c(O)c3c(=O)c2c1CC=C(C)C [MANGOSTIN]
Activity [2]: 25.9%
Activity [3]: Non-Toxic
Activity [6]: 75%
Activity [7]: 10%
Activity [9]: 15%
Activity [10]: 80.3%
inhibition [14]: Active
Activity [17]: 10%
Activity [18]: 7%
Activity [19]: 19.7%
Activity [20]: 83%
Activity [21]: 74.1%
